Assay results: ChEMBL document CHEMBL1127533, “Presynaptic cholinergic modulators as potent cognition enhancers and analgesic drugs. 2. 2-Phenoxy-, 2-(phenylthio)-, and 2-(phenylamino)alkanoic acid esters” (J Med Chem, 1994)
Activity calls are given as the source filed them.

Columns and labels:
[1] = tested on: Mus musculus; assay: Analgesic potency was evaluated as effective dose after subcutaneous administration.; type: functional
Procedure, shortened: (§1)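 Mouse hot-plate assay after Woolfe, with the plate held at 52.5 ± 0.1 °C and a 45 s cutoff. Groups held 8–20 mice. Analgesic potency is expressed as the ED50.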

[2] = species: Mus musculus; assay: Analgesic activity in male albino Swiss-Webster mice in hotplate test; type: functional; design: unit not given here; procedure, shortened: as §1
[3] = species: Mus musculus; assay: Compound was evaluated for analgesic activity, in male albino Swiss-Webster mice with hotplate test and maximum level of analgesia reached is evaluated; type: functional
Procedure, shortened: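 Mouse hot-plate at 52.5 ± 0.1 °C with a 45 s cutoff. Each compound was given at its maximal nontoxic dose, defined as no visible behavioural change to blinded observers. Efficacy = (max reaction time − pretest)/(same for morphine-HCl 8 mg/kg sc) × 100.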

[4] = target: Muscarinic acetylcholine receptor; assay: The compound is evaluated for binding affinity against central muscarinic receptor by using [3H]- QNB as radioligand; type: protein assay
[5] = tested on: Mus musculus; assay: Analgesic potency was evaluated as Effective Dose 50 after subcutaneous administration. Standard error given in parenthesis; type: functional; conditions: sc; procedure, shortened: as §1
[6] = Mus musculus, sc, read-out: ED50

SMILES	ED50 [1, 6] [mg/kg]	Analgesic activity [2]	further results
C[C@H](Sc1ccc(Cl)cc1)C(=O)OC1CC2CCC(C1)N2C (stereo partly drawn)	16	34	–
CC(Sc1ccc(F)cc1)C(=O)OC1CC2CCC(C1)N2C (stereo not drawn)	15	41	–
CC(Oc1ccc(F)cc1)C(=O)OC1CC2CCC(C1)N2C.O=C(O)/C=C\C(=O)O (racemic)	33	91	–
CC(COC1CC2CCC(C1)N2C)Oc1ccc(Cl)cc1 (stereo not drawn)	44	64	–
CCC(Oc1cccc2ccccc12)C(=O)OC1CC2CCC(C1)N2C (stereo not drawn)	–	inactive	–
CC(COC1CC2CCC(C1)N2C)Sc1ccc(Cl)cc1 (stereo not drawn)	–	inactive	–
CC(Oc1ccc(Cl)cc1)C(=O)OC1CC2CCC(C1)N2C.O=C(O)/C=C\C(=O)O (stereo in doubt; 12)	–	26	ED50 [1]: 21 mg/kg
CC(Oc1ccc(Cl)c(Cl)c1)C(=O)OC1CC2CCC(C1)N2C.O=C(O)/C=C\C(=O)O (stereo not drawn)	22	50	–
CCC(Oc1ccc(F)cc1)C(=O)OC1CC2CCC(C1)N2C (stereo not drawn)	37	94	–
CCC(Oc1ccc(Cl)cc1)C(=O)OC1CCN(C)CC1 (stereo not drawn)	–	inactive	–
C[C@@H](Sc1ccc(Cl)cc1)C(=O)OC1CC2CCC(C1)N2C (stereo partly drawn)	14	61	–
CC(=O)OCC(Oc1ccc(Cl)cc1)C(=O)OC1CC2CCC(C1)N2C (stereo not drawn)	23	25	–
CN1C2CCC1CC(OC(=O)COc1ccccc1)C2 (stereo not drawn)	–	inactive	–
CCN(CC)CC#CCOC(=O)C(C)Oc1ccc(Cl)cc1 (stereo not drawn)	–	inactive	–
CSc1ccc(OC(C)C(=O)OC2CC3CCC(C2)N3C)cc1.O=C(O)/C=C\C(=O)O (stereo not drawn)	43	21	–
CC(Oc1ccccc1Cl)C(=O)OC1CC2CCC(C1)N2C (stereo not drawn)	–	inactive	–
C[C@H](Oc1ccc(F)cc1)C(=O)OC1CC2CCC(C1)N2C (stereo partly drawn)	23	65	–
CC(Oc1ccc(C(F)(F)F)cc1)C(=O)OC1CC2CCC(C1)N2C (stereo not drawn)	26	44	–
CC(Oc1ccc(Cl)cc1)C(=O)OC1CC2CCC(C1)N2C.O=C(O)/C=C\C(=O)O (racemic)	32	–	Analgesic activity [3]: 90
CC(Oc1ccc2cc(Br)ccc2c1)C(=O)OC1CC2CCC(C1)N2C (stereo not drawn)	–	inactive	–
CC(Sc1ccc(Br)cc1)C(=O)OC1CC2CCC(C1)N2C (stereo not drawn)	35	33	–
CCC(Oc1ccc(Cl)cc1)C(=O)OCCCN(C)C (stereo not drawn)	–	inactive	–
CCC(COC1CC2CCC(C1)N2C)Sc1ccc(Cl)cc1 (stereo not drawn)	39	53	–
CC(Oc1ccc([S+](C)[O-])cc1)C(=O)OC1CC2CCC(C1)N2C (stereo not drawn)	–	inactive	–
CCC(Sc1ccccc1)C(=O)OC1CC2CCC(C1)N2C (single isomer, unassigned; (+))	16	86	–

SMILES	ED50 [1, 6] [mg/kg]	Analgesic activity [2]	further results
CC(Oc1ccccc1)C(=O)OC1CC2CCC(C1)N2C (stereo not drawn)	–	inactive	–
CCN1C2CCC1CC(OC(=O)C(C)Oc1ccc(Cl)cc1)C2.O=C(O)/C=C\C(=O)O (stereo not drawn)	42	42	–
CCC(Oc1ccc(Cl)cc1)C(=O)OCC#CCN(CC)CC (stereo not drawn)	–	inactive	–
CCC(Oc1ccccc1)C(=O)OC1CC2CCC(C1)N2C (stereo not drawn)	31	35	–
CC[C@H](Sc1ccc(Cl)cc1)C(=O)OC1CC2CCC(C1)N2C (stereo partly drawn)	14	38	–
CC(Oc1ccc(Cl)c2ccccc12)C(=O)OC1CC2CCC(C1)N2C (stereo not drawn)	–	inactive	–
CC(Oc1cccc2ccccc12)C(=O)OC1CC2CCC(C1)N2C (stereo not drawn)	–	inactive	–
CCC(Oc1ccc2cc(Br)ccc2c1)C(=O)OC1CC2CCC(C1)N2C.O=C(O)/C=C\C(=O)O (stereo not drawn)	42	32	–
CCC(C(=O)OC1CC2CCC(C1)N2C)N(C)c1ccc(Cl)cc1.O=C(O)/C=C\C(=O)O (stereo not drawn)	38	85	–
CC(Sc1ccccc1)C(=O)OC1CC2CCC(C1)N2C.O=C(O)/C=C\C(=O)O (stereo not drawn)	30	62	–
CC(Oc1ccc(C#N)cc1)C(=O)OC1CC2CCC(C1)N2C.O=C(O)/C=C\C(=O)O (stereo not drawn)	31	53	–
CCC(Oc1ccc(Cl)c2ccccc12)C(=O)OC1CC2CCC(C1)N2C (stereo not drawn)	–	inactive	–
CC(Oc1ccc(Cl)cc1)C(=O)NC1CC2CCC(C1)N2C.Cl (stereo not drawn)	36	33	–
Cc1cc(OC(C)C(=O)OC2CC3CCC(C2)N3C)ccc1Cl (stereo not drawn)	–	inactive	–
C[C@H](Oc1ccc(Cl)cc1)C(=O)OC1CC2CCC(C1)N2C (stereo partly drawn)	17	37	–
CCC(Sc1ccc(Cl)cc1)C(=O)OC1CC2CCC(C1)N2C (racemic)	20	79	–
CCC(Sc1ccccc1)C(=O)OC1CC2CCC(C1)N2C (stereo in doubt; (-)-42)	–	53	ED50 [1]: 13 mg/kg
CC(Oc1ccc(Cl)cc1)C(=O)OC1CC2CCC(C1)N2 (stereo not drawn)	–	inactive	–
Cc1ccc(SC(C)C(=O)OC2CC3CCC(C2)N3C)cc1.O=C(O)/C=C\C(=O)O (stereo not drawn)	7	33	–
CCC(Sc1ccccc1)C(=O)OC1CC2CCC(C1)N2C (racemic)	–	103	Ki [4]: 22.7 nM; ED50 [1]: 18 mg/kg
CCN(CC)CCOC(=O)C(C)Oc1ccc(Cl)cc1 (stereo not drawn)	–	inactive	–
CN1C2CCC1CC(OC(=O)C(Oc1ccc(Cl)cc1)c1ccccc1)C2 (stereo not drawn)	–	inactive	–
CC(Oc1cccc(Cl)c1)C(=O)OC1CC2CCC(C1)N2C (stereo not drawn)	26	62	–
CN1C2CCC1CC(OC(=O)CCOc1ccccc1)C2.O=C(O)/C=C\C(=O)O (stereo not drawn)	–	–	ED50 [5]: 22 mg/kg; Analgesic activity [3]: 28
CC(Sc1ccc(Cl)cc1)C(=O)OC1CC2CCC(C1)N2C.O=C(O)/C=C\C(=O)O (racemic)	19	72	–

SMILES	ED50 [1, 6] [mg/kg]	Analgesic activity [2]	further results
CC(C(=O)OC1CC2CCC(C1)N2C)N(C)c1ccc(Cl)cc1.O=C(O)/C=C\C(=O)O (stereo not drawn)	29	86	–
CC(Oc1ccc(-c2ccccc2)cc1)C(=O)OC1CC2CCC(C1)N2C (stereo not drawn)	–	inactive	–
CC(Nc1ccccc1)C(=O)OC1CC2CCC(C1)N2C.Cl (stereo not drawn)	32	74	–
CC(Nc1ccc(Cl)cc1)C(=O)OC1CC2CCC(C1)N2C (stereo not drawn)	31	33	–
CC[C@@H](Oc1ccc(Cl)cc1)C(=O)OC1CC2CCC(C1)N2C (stereo partly drawn)	14	89	–
CN1C2CCC1CC(OC(=O)C(Cc1ccccc1)Oc1ccc(Cl)cc1)C2 (stereo not drawn)	–	inactive	–
C[C@@H](Oc1ccc(F)cc1)C(=O)OC1CC2CCC(C1)N2C (stereo partly drawn)	21	106	–
CCC(COC1CC2CCC(C1)N2C)Oc1ccc(Cl)cc1 (stereo not drawn)	–	inactive	–
CC(C(=O)OC1CC2CCC(C1)N2C)C(=O)c1ccc(Cl)cc1 (stereo not drawn)	34	30	–
C[C@@H](Oc1ccc(Cl)cc1)C(=O)OC1CC2CCC(C1)N2C (stereo partly drawn)	16	68	–
CC(C(=O)OC1CC2CCC(C1)N2C)[S+]([O-])c1ccccc1 (stereo not drawn)	–	inactive	–
CC(Oc1ccc(Br)cc1)C(=O)OC1CC2CCC(C1)N2C (stereo not drawn)	31	86	–
CC[C@@H](Sc1ccc(Cl)cc1)C(=O)OC1CC2CCC(C1)N2C (stereo partly drawn)	11	64	–
CCC(Oc1ccc(Cl)cc1)C(=O)OC1CC2CCC(C1)N2C.O=C(O)/C=C\C(=O)O (racemic)	20	99	Ki [4]: 174 nM
CC(Oc1ccc2ccccc2c1)C(=O)OC1CC2CCC(C1)N2C.O=C(O)/C=C\C(=O)O (stereo not drawn)	34	86	–
CC(Oc1ccc(Cl)cc1)C(=O)OC1CC2CCC(C1)N2Cc1ccccc1 (stereo not drawn)	–	inactive	–
CCC(Oc1ccc(Cl)cc1)C(=O)OC1CC2CCC(C1)N2CC (stereo not drawn)	32	45	–
CC(Oc1ccc(Cl)cc1)C(=O)OC1CCN(C)CC1 (stereo not drawn)	–	inactive	–
CC(Oc1ccc(C(C)(C)C)cc1)C(=O)OC1CC2CCC(C1)N2C (stereo not drawn)	–	inactive	–
CC(C)C(Sc1ccc(Cl)cc1)C(=O)OC1CC2CCC(C1)N2C.O=C(O)/C=C\C(=O)O (stereo not drawn)	41	41	–
CC(C)C(Oc1ccc(Cl)cc1)C(=O)OC1CC2CCC(C1)N2C (stereo not drawn)	–	inactive	–
CC[C@H](Oc1ccc(Cl)cc1)C(=O)OC1CC2CCC(C1)N2C (stereo partly drawn)	18	56	–
CN1C2CCC1CC(OC(=O)C(C)(C)Oc1ccc(Cl)cc1)C2 (stereo not drawn)	23	52	–
CCC(Oc1ccc2ccccc2c1)C(=O)OC1CC2CCC(C1)N2C (stereo not drawn)	–	inactive	–
